Active and inactive are the calls of the source. The calls are words filed in the database; no cut-off is given here. Bounds are passed on as bounds.

The target of series [1] is Mu-type opioid receptor (Mus musculus) (UniProt P42866). The series can be described thus: Binding affinity to mouse mu opioid receptor expressed in CHO cell membrane assessed as stimulation of [35S]-GTPgammaS binding by measuring maximal efficacy incubated for 1.5 hrs by scintillation spectroscopy analysis relative DAMGO. Format: cell membranes. In outline:
(§1)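 MOR [35S]GTPγS functional assay in MOR-CHO membranes (Bmax about 2.5–4 pmol/mg). Efficacy is expressed as % of the maximal stimulation by full agonist DAMGO.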

Series [2] has as its target Kappa-type opioid receptor (Mus musculus) (UniProt P33534). The series can be described thus: Binding affinity to mouse kappa opioid receptor expressed in CHO cell membrane assessed as stimulation of [35S]-GTPgammaS binding by measuring maximal efficacy incubated for 1.5 hrs by scintillation spectroscopy analysis relative SNC80. The format is cell membranes.
The test system of series [3] is Mus musculus. The series can be described thus: Effect of compound on chronic morphine pelleted Swiss Webster mouse model assessed as decrease in wet-dog shake symptom at 50 mg/kg, sc and measured for 20 mins by withdrawal assay. Format: functional, organism-based.
Series [4] deals with Mus musculus. The series can be described thus: Effect of compound on chronic morphine pelleted Swiss Webster mouse model assessed as decrease in jump symptom at 50 mg/kg, sc and measured for 20 mins by withdrawal assay. Format: functional, organism-based.
Series [5] deals with Kappa-type opioid receptor (Mus musculus) (UniProt P33534). Description: Binding affinity to mouse kappa opioid receptor expressed in CHO cell membrane assessed as stimulation of [35S]-GTPgammaS binding by measuring maximal efficacy incubated for 1.5 hrs by scintillation spectroscopy analysis relative U50488H. The format is cell membranes. Conditions: filed as modulator. In outline:
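KOR [35S]GTPγS functional assay in KOR-expressing CHO membranes. Efficacy is expressed as % of the maximal stimulation by full agonist U50,488H, with EC50 also determined. Mean of at least three independent experiments.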

The test system of series [6] is Mus musculus. The series can be described thus: Effect of compound on chronic morphine pelleted Swiss Webster mouse model assessed as decrease in paw tremors symptom at 50 mg/kg, sc and measured for 20 mins by withdrawal assay. The format is functional, organism-based.
The subject of series [7] is Mus musculus. The series can be described thus: Antinociceptive activity in sc dosed Swiss Webster mouse assessed as inhibition of morphine induced latency to tail withdrawal preincubated for 5 mins followed by morphine addition and measured after 20 mins by warm water tail immersion assay. Format: functional. The settings on record: 25 min. In outline:
(§2)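 Male Swiss-Webster mice (n = 5). Compound is given s.c. at time 0 (10 mg/kg in the single-dose screen, a dose range for AD50), and morphine 10 mg/kg follows 5 min later. Tail flick is tested in 56 ± 0.1 °C water 20 min after morphine and scored as % MPE. Saline and morphine alone are the controls.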

The subject of series [8] is Mus musculus. The series can be described thus: Effect of compound on chronic morphine pelleted Swiss Webster mouse model assessed as decrease in wet-dog shake symptom at 10 to 80 mg/kg, sc and measured for 20 mins by withdrawal assay. Format: functional, organism-based. The settings on record: dose 10-80 mg/kg. In outline:
(§3)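 Male Swiss-Webster mice made dependent with chronic morphine pellets. Compound is injected and wet-dog shakes, paw tremors and jumps are counted over 20 min after each injection.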

The subject of series [9] is Mus musculus. Description: Effect of compound on chronic morphine pelleted Swiss Webster mouse model assessed as decrease in jump symptom at 40 mg/kg, sc and measured for 20 mins by withdrawal assay. Format: functional, organism-based. In outline: as §3
Series [10] in a line: Efflux ratio of apparent permeability in human Caco-2 cells. Format: ADME, cell-based.
Series [11] in a line: Protein binding in rat plasma at 10 uM and measured upto 24 hrs by equilibrium dialysis based MS analysis. Format: ADME, cell-free.
Series [12] is filed under the species Mus musculus. The series can be described thus: Selectivity ratio, ratio of Ki for binding affinity to mouse kappa opioid receptor expressed in CHO cell membrane to Ki for binding affinity to mouse mu opioid receptor expressed in CHO cell membrane.
For series [13], the system named is Mus musculus. The series can be described thus: Antinociceptive activity in Swiss Webster mouse assessed as inhibition of morphine induced latency to tail withdrawal at 10 mg/kg, sc preincubated for 5 mins followed by morphine addition and measured after 20 mins by warm water tail immersion assay. The format is functional, organism-based. Conditions: time 25.0 min. In outline: as §2

Series [14] is described as follows: Protein binding in human plasma at 10 uM and measured upto 24 hrs by equilibrium dialysis based MS analysis. The format is ADME, cell-free.
For series [15], the target named is T1, Mu-type opioid receptor (Mus musculus, UniProt P42866). Description: Antagonist activity at mouse mu opioid receptor expressed in CHO cells co-expressing Gqi5 assessed as inhibition of DAMGO induced increase in intracellular calcium flux incubated for 15 mins by Calcium flux assay. The format is functional, cell-based. The method, boiled down: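 MOR-CHO cells transiently transfected with Gqi5 (4 h at 37 °C, 5% CO2), replated and used 48 h post-transfection. For antagonist mode DAMGO is then added. Fluorescence (RFU) is read for 90 s and peak values are taken. IC50 comes from non-linear regression. Triplicates, at least four experiments.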

Series [16] concerns Mus musculus. The series can be described thus: Effect of compound on chronic morphine pelleted Swiss Webster mouse model assessed as decrease in paw tremors symptom at 10 to 80 mg/kg, sc and measured for 20 mins by withdrawal assay. Format: functional, organism-based. The settings on record: dose 10-80 mg/kg. The method, boiled down: as §3
The nature of series [17]: Metabolic stability in rat liver microsomes assessed as half life. Format: ADME, Microsome. The method, boiled down: (§4)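 Human or rat liver microsomal stability, run by a contract lab. Half-life and hepatic CLint are reported.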
A short description of series [18]: Metabolic stability in human liver microsomes assessed as half life. Format: ADME, Microsome. The method, boiled down:
as §4

In series [19] the target is T1, Mu-type opioid receptor. The series can be described thus: Binding affinity to mouse mu opioid receptor expressed in CHO cell membrane assessed as [35S]GTPgammaS binding incubated for 1.5 hrs by liquid scintillation counter analysis. The format is cell membranes. The method, boiled down:
as §1

For series [20], the target named is Mu-type opioid receptor (Mus musculus) (UniProt P42866). Description: Agonist activity at mouse mu opioid receptor expressed in CHO cells co-expressing Gqi5 assessed as increase in intracellular calcium level incubated for 15 mins by Calcium flux assay. Format: functional, cell-based. The method, boiled down: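 MOR-CHO cells transiently transfected with Gqi5 (4 h at 37 °C, 5% CO2), replated and used 48 h post-transfection. Cells are loaded with fluo-4 AM plus probenecid in HBSS–HEPES buffer for 45 min, then exposed to compound for 15 min (agonist mode 0.3 nM to 3 μM). For antagonist mode DAMGO is then added. Fluorescence (RFU) is read for 90 s and peak values are taken. IC50 comes from non-linear regression. Triplicates, at least four experiments.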

For series [21], the target named is T1, Mu-type opioid receptor. Description: Binding affinity to mouse mu opioid receptor expressed in CHO cell membrane assessed as inhibition constant incubated for 1.5 hrs by competitive radioligand binding assay. The format is cell membranes.
Series [22] concerns the target Kappa-type opioid receptor (Mus musculus, UniProt P33534). The series can be described thus: Binding affinity to mouse kappa opioid receptor expressed in CHO cell membrane assessed as inhibition constant incubated for 1.5 hrs by competitive radioligand binding assay. The format is cell membranes.
For series [23], the target named is Voltage-gated inwardly rectifying potassium channel KCNH2 (Homo sapiens, UniProt Q12809). The series can be described thus: Inhibition of human ERG expressed in CHO-K1 cells with holding potential of -80 mV by automated patch clamp assay. Conditions: CHO-K1 cells expressing human ERG.

On to `O=C(N[C@H]1CC[C@@]2(O)[C@H]3Cc4ccc(O)c5c4[C@@]2(CCN3CC2CC2)[C@H]1O5)c1cccc2cc[nH]c12`, for which the values for the Emax in [1], in series [2] (filed as modulator) and in [5] were 19.1%, 76.8% and 48.3%, respectively. The outcome in series [3] and in series [4] was inactive. For the same compound, the result in series [6] was Active. Besides, the ED50 in [7] turned out to be 2.07 mg/kg.
In the case of `Cc1cc2cccc(C(=O)N[C@H]3CC[C@@]4(O)[C@H]5Cc6ccc(O)c7c6[C@@]4(CCN5CC4CC4)[C@H]3O7)c2[nH]1.Cl`, the outcome in series [8] and in series [20] was inactive. In addition, the result in [9], in [13] and in series [16] was Active. Moreover, the values for the maximal response (Emax) in series [1], in [2] and in series [5] were 12%, 26.7% and 73.9%, respectively. Moreover, the Ratio in [10] is on record as 2.2. Besides, the PPB in series [11] is on record as 96%; in series [14] it was 99%. Besides, the Ratio Ki in [12] was 3.6. The IC50 stood at 87.5 nM in [15] and 0.14 nM in series [23]. For the same compound, the t1/2 in series [17] and in series [18] was more than 1 h in each case. In addition, in series [19], the EC50 came to 3.86 nM. Further, in [7], the ED50 worked out at 10.6 mg/kg. Besides, the figures for the Ki in series [21] and in series [22] were 0.59 nM and 2.1 nM, respectively.
